Assay results from ChEMBL document CHEMBL1142984, “Stabilization of G-quadruplex DNA and down-regulation of oncogene c-myc by quindoline derivatives” (J Med Chem, 2007).
Calls of active or inactive are those of the source. The rule behind the calls is not given here.

Columns and labels:
[1] = Stabilization of Pu27 oligomer by inducing G-quadruplex formation assessed as inhibition of hybridization with Pu27rev by PCR stop assay
Method in brief: (§1)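 Test oligomer plus complementary strand ([…]) in 1×PCR buffer with 0.16 mM dNTP, 2.5 U Taq and derivative […]. Cycling: 94 C 3 min, then 30 cycles of 94 C 30 s, 58 C 30 s, 72 C 30 s. Products run on 15% nondenaturing polyacrylamide in 1×TBE, silver stained; quadruplex stabilization blocks extension.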

[2] = Inhibition of Pu27-13, 14 oligomer hybridization with Pu27rev at 36 uM by PCR stop assay; method in brief: as §1
[3] = Inhibition of Pu27 oligomer hybridization with Pu27rev at 36 uM by PCR stop assay; method in brief: as §1
[4] = Inhibition of Pu27 oligomer hybridization with Pu27rev at 18 uM by PCR stop assay; method in brief: as §1
Ramos = assay: Inhibition of c-myc expression in Ramos cells at 10 uM; type: functional, cell-based; conditions: Homo sapiens
Method in brief: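 Ramos cells (about 1 × 105 seeded) treated with derivative at […] and harvested 24 h later alongside untreated cells. RNA reverse transcribed at 42 C for 60 min. PCR used […], 36 cycles (95/50/72 C, 1 min each). Products resolved on 1.5% agarose.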

HepG2 [5] = assay: Growth inhibition in HepG2 cells after 5 days; type: functional, cell-based; conditions: Homo sapiens, HepG2, 120 h
Method in brief: (§2)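 Hep G2 cells in RPMI-1640 with 10% FBS at 37 C, 5% CO2. About 5000 cells seeded; compound ([…], freshly dissolved) added 24 h after plating and re-added at day 5. Cell counts and viability by trypan blue exclusion daily, days 1 to 8. IC50 calculated at days 5 and 7 of treatment.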

HepG2 [6] = assay: Inhibition of c-myc expression in HepG2 cells at 100 uM; type: functional, cell-based; conditions: Homo sapiens
Method in brief: (§3)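 About 5 × 10^5 Hep G2 cells seeded, treated 24 h after plating with derivative (6.25 to 100 µM) for 24 h. Total RNA extracted and reverse transcribed at 42 C for 60 min. PCR used […], 500 µM dNTPs, 36 cycles (95/50/72 C, 1 min each). Products read on 1.5% agarose against β-actin.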

HepG2 [7] = assay: Growth inhibition in HepG2 cells after 7 days; type: functional, cell-based; conditions: Homo sapiens, HepG2, 168 h; method in brief: as §2
[8] = Inhibition of Pu27 oligomer hybridization with Pu27rev at 6 uM by PCR stop assay; method in brief: as §1
HepG2 [9] = assay: Inhibition of c-myc expression in HepG2 cells at 50 uM; type: functional, cell-based; conditions: Homo sapiens; method in brief: as §3

Structure (SMILES) | Activity [1] | Activity [2] | Activity [3] | Activity [4] | IC50 (HepG2 [5]) | IC50 (HepG2 [7]) | Activity [8] | Activity (Ramos) | Activity (HepG2 [6]) | Activity (HepG2 [9])
CN(C)CCCNc1c2ccccc2nc2c1[nH]c1ccccc12 | Active | inactive | – | Active | – | – | – | – | – | –
CCN(CC)CCNc1c2ccccc2nc2c1oc1ccccc12 | Active | inactive | – | Active | – | – | – | – | – | –
CN(C)CCNc1c2ccccc2nc2c1oc1ccccc12 | Active | inactive | – | Active | – | – | – | – | – | –
CN(C)CCCNc1c2ccccc2nc2c1oc1ccccc12 | Active | inactive | – | Active | – | – | – | – | – | –

Second part, led by results:

Activity [1] | Activity [2] | Activity [3] | Activity [4] | IC50 (HepG2 [5]) | IC50 (HepG2 [7]) | Activity [8] | Structure (SMILES) | Activity (Ramos) | Activity (HepG2 [6]) | Activity (HepG2 [9])
Active | inactive | Active | – | – | – | – | OCCNc1c2ccccc2nc2c1oc1ccccc12 | – | – | –
Active | inactive | Active | – | – | – | – | OCCNc1c2ccccc2nc2c1[nH]c1ccccc12 | – | – | –
Active | inactive | Active | – | 1000 nM | 1300 nM | – | OCCCNc1c2ccccc2nc2c1[nH]c1ccccc12 | Active | Active | –
Active | inactive | – | Active | – | – | – | CN(C)CCNc1c2ccccc2nc2c1[nH]c1ccccc12 | – | – | –
Active | inactive | – | – | 200 nM | 300 nM | Active | CCN(CC)CCNc1c2ccccc2nc2c1[nH]c1ccccc12 | Active | – | Active
Active | inactive | Active | – | – | – | – | OCCCNc1c2ccccc2nc2c1oc1ccccc12 | – | – | –
